Measured values reported in paper PMC8530978 (Bioorganic chemistry, 2021).

Key:
[1] = tested on: histone H3 acetylation and tubulin acetylation in HCT116 cells; assay: Western blot of histone H3 and tubulin acetylation in HCT116 cells; format: cell-based, human; conditions: HCT116, 24 h, IPEs up to highest concentration 25 μM
Method in brief: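 HCT116 cells (2 × 10^6 per T-25 flask) adhered overnight, then given test compound at 1, 10 or 25 μM, or DMSO, for 24 h. Lysed in RIPA; protein measured by BCA. Acetyl-histone H3 and acetyl-tubulin immunoblotted, detected with fluorescent secondary antibodies on an Odyssey scanner.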

HeLaM cells [2] = assay: Flow cytometry cell cycle analysis; format: cell-based
Method in brief: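 5 × 10^5 HeLaM cells plated, treated next day with test compound or DMSO for 24, 48 or 72 h. All cells (floating and attached) collected and fixed in 70% ethanol (final). […] 10 μg/ml, 30 min, 37 °C, then propidium iodide in PBS + 2% FBS. SubG1 gated; subG1 excluded before modeling live-cell cycle distribution.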

[3] = tested on: NCI sixty human tumor cell line panel; assay: NCI sixty human tumor cell line panel, single dose 10 μM; format: cell-based; conditions: Homo sapiens, read-out: Mean % growth at 10 μM
[4] = tested on: acetylation of SMC3 in HeLaM cells; assay: Western blot of SMC3 acetylation in HeLaM cells; format: cell-based; conditions: overnight treatment
Method in brief: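 Acetylated SMC3 detected by immunoblot with an anti-acetyl-SMC3 antibody, HRP-conjugated secondary antibody and enhanced chemiluminescence, imaged on film.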

[5] = tested on: mitotic spindle of HeLaM cells; format: cell-based; conditions: compound 10 μM + MG132 + ZM447439 (DMSO+MG132+ZM447439 3%)
[6] = target: tubulin heterodimers, purified from porcine brain (Sus scrofa, UniProt P02554); assay: Turbidity-based tubulin polymerization assay; format: biochemical; conditions: for Vmax of tubulin polymerization: 37 °C, exponential phase (DMSO 10 mOD/min)
tubulin heterodimers, purified from porcine brain, sequence (P02554 whole entry): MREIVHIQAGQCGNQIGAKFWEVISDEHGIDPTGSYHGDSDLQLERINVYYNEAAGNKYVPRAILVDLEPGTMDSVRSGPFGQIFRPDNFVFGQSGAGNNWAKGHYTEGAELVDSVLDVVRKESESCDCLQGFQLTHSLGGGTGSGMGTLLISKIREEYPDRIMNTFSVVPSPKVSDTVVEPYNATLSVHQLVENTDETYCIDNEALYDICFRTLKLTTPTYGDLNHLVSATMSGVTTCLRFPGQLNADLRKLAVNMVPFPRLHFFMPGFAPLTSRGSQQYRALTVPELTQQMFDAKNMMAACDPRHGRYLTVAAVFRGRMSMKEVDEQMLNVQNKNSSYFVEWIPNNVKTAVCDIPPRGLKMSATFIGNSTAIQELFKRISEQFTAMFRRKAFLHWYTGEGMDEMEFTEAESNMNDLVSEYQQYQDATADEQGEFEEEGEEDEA
tubulin heterodimers, purified from porcine brain, sequence (P02550 whole entry partner): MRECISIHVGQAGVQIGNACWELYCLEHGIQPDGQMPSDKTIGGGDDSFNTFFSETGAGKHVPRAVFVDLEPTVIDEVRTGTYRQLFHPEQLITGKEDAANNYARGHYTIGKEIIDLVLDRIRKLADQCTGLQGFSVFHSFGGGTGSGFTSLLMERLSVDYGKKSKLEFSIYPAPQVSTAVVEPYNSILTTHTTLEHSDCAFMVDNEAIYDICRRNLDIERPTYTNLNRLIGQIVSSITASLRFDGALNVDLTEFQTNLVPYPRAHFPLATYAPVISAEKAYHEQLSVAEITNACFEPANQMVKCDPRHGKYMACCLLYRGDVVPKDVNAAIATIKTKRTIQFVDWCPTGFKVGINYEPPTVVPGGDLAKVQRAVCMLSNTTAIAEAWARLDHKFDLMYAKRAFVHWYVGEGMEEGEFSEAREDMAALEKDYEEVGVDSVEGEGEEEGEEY

[7] = tested on: HDAC8-null and control HCT116 cells; assay: Cytotoxicity in HDAC8-null versus control HCT116 cells; format: cell-based, human; conditions: 10 μM
[8] = tested on: purified HDAC isoforms (HDAC1, 2, 3, 8 and HDAC6); assay: Single concentration; format: biochemical; conditions: 100 μM, HDAC1, 2, 3, 8 and 6
Method in brief: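 Recombinant HDAC1, 2, 3, 6 or 8 (1 μL of enzyme stock at 3, 1, 30, 35 or 70 ng/μL respectively) in HDAC-Glo buffer, incubated 3 h at room temperature with test compound in DMSO. HDAC-Glo reagent then added; luminescence read every 3 min for 30 min. Peak signal corrected against a no-enzyme background and divided by the no-inhibitor signal to give % activity remaining.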

[9] = tested on: HeLaM cells expressing mcherry-α-tubulin; assay: Spindle reassembly after recovery from cold shock; format: cell-based; conditions: 8 minutes post-rewarming, versus control
Method in brief: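 HeLaM clone stably expressing mCherry-α-tubulin, treated with test compound or DMSO for 30 min at 37 °C, chilled 30 min at 4 °C, then rewarmed at 37 °C. Fixed at 0, 4, 8 and 20 min after rewarming; wide-field fluorescence imaging. Four repeats, 10–30 cells per condition per experiment. Blinded 8-min images scored, and spindle outlines traced to quantify morphology.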

HCT 116 cells = assay: MTS reduction assay, antiproliferative activity on HCT 116; format: cell-based; conditions: Homo sapiens, HCT-116, 96 h
Method in brief: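 HCT116 cells grown in McCoy's 5A with 10% FBS (37 °C, 5% CO2), seeded at 3 × 10^3/well in triplicate and left to adhere overnight. Exposed to test compound at 0.01–100 μM, or DMSO, for 96 h. MTS reagent added for 2 h at 37 °C; absorbance read at 490 nm. Curves of log(concentration) vs response fitted with a variable Hill slope.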

HeLaM cells [10] = assay: Chromosome drops to determine mitotic index; format: cell-based; conditions: 10 μM, after release from thymidine block
Method in brief: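 HeLaM cells held in S phase with a single 2 mM thymidine block overnight, washed in PBS and released into test compound for about 9 h, then given ZM447439 for 90 min. Attached and floating cells were pooled, trypsinized, swollen in 0.075 M KCl (10 min, 37 °C), fixed in methanol:acetic acid 3:1 and dropped onto slides. DAPI stain. Mitotic index scored blinded over at least three experiments.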

HeLaM cells [11] = assay: Phase contrast time lapse microscopy, mitotic duration; format: cell-based; conditions: asynchronous HeLaM cells, images every 12 min

Row | Vmax of tubulin polymerization ([6]; 10 μM compound) [mOD/min] | Vmax of tubulin polymerization ([6]; 50 μM compound) [mOD/min] | microtubule depolymerization upon cooling ([6]; 50 μM, cooling to ~15°C) | GI50 (HCT 116 cells) [µM] | SMILES | global histone H3 acetylation and tubulin acetylation [1] | cells in G2/M (HeLaM cells [2]; 48 hours, subG1 excluded (DMSO 10%)) [%] | subG1 population (HeLaM cells [2]; 72 hr post treatment (DMSO 14%)) [%] | activity at 10 µM [3] [%] | SMC3 acetylation [4] | spindle collapse [5] | cell killing of parental and HDAC8-null cells [7] | activity remaining, each HDAC isoform [8] | abnormal spindles [9] | mitotic arrest (mitotic index) (HeLaM cells [10]) | mitotic duration / mitotic arrest (HeLaM cells [11]) [h]
1 | 5.5 | 4.5 | Depolymerization was accelerated | 6.95 | O=C(Cc1ccc(/C=C/C(=O)c2ncc[nH]2)cc1)Nc1ccc(F)cc1 [IPE-7, (E)-2-(4-(3-(1H-Imidazol-2-yl)-3-oxoprop-1-en-1-yl)phenyl)-N-(4-fluorophenyl)acetamide] | no increase in global histone acetylation or tubulin acetylation | 36 | 58 | 27.5 | no effect on SMC3 acetylation | 97% | both parental and HDAC8-null cells were killed | 20–80% | significantly more abnormal spindles | arrested cells in mitosis | 
2 |  |  |  |  | COc1ccc(Cn2ccc3ccc(C(=O)NO)cc32)cc1 [PCI34051, reference compound] |  |  |  |  | an increase in SMC3 acetylation | did not produce the same aberrant spindle |  |  |  |  | 1.5
